The values below come from the RNAGym collection of RNA variant scans (doi:10.1002/anie.201605470).

Sequences and labels used below:
B1: Osa-1-4 twister ribozyme (parent)
chain: CCGCCUAACACUGCCAAUGCCGGUCCCAAGCCCGGAUAAAAGUGGAGGGGGCGG

The variants in the data set derive from B1. The data set is described as follows: self-cleavage, relative activity (ratio to wild type); higher = more cleavage; co-transcriptional. The gist of the method:
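The 48 positions downstream of the cleavage site in a DNA template for a 54-nucleotide Oryza sativa twister ribozyme carried 97 % wild-type base and 1 % of each other base. After in vitro transcription (2 h, 37 °C) with co-transcriptional self-cleavage, the RNA was reverse-transcribed with a template-switching oligonucleotide, PCR-amplified and deep-sequenced. Relative activity is the fraction cleaved, judged by reads with or without upstream sequence and normalised to wild type.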
In the case of A29U G23A, the self-cleavage is 0.08.
For G30C G53U, the self-cleavage came out at 0.04.
On to G30C G53A, for which the self-cleavage was 0.04.
The figure for G30C G53C is 0.02.
On to A29G U18A, for which the self-cleavage came out at 0.23.
The result for A29G U18C reads 0.23; that for A29G U18G, 0.34; that for A29U U12C, 0.05.
The result for A29U U12G reads 0.04.
The figure for A29U U12A is 0.08; for G30C G54A it is 0.05.
On to G30C G54C, for which the self-cleavage came out at 0.04.
The result for G30C G54U reads 0.05; that for G30C G42A, 0.04; that for G30C G42U, 0.02.
As for G30C G42C, the self-cleavage came out at 0.04.
The result for A29U U37A reads 0.16; that for A29U U37C, 0.14.
Consider A29U U37G, for which the self-cleavage amounted to 0.23.
The figure for A29G G23U is 0.05; for A29G G23C it is 0.04.
In the case of A29G G49U, the self-cleavage is 0.04.
The result for A29G G49A reads 0.05; that for A29G G49C, 0.04.
Consider A29U A40C, for which the self-cleavage is 0.03.
For A29U A40U, the self-cleavage came out at 0.06.
The figure for A29U A40G is 0.08; for A29U U18C it is 0.13; for A29U U18A it is 0.12.
The figure for A29U U18G is 0.25; for A29G G50U it is 0.17.
The result for A29G G50A reads 0.27; that for A29G G50C, 0.08.
Consider G30A G48A, for which the self-cleavage was 0.01.
The result for G30A G48C reads 0.02; that for G30A G48U, 0.01.
The figure for G30A G45C is 0.02; for G30A G45A it is 0.03; for G30A G45U it is 0.02.
The figure for A29G U43A is 0.07; for A29G U43C it is 0.08; for A29G U43G it is 0.06.
Regarding A29U C33G, the self-cleavage came out at 0.04.
The figure for A29U C33A is 0.04.
In the case of A29U C33U, the self-cleavage is 0.08.
As for A29U G22U, the self-cleavage was found to be 0.08.
The result for A29U G22C reads 0.04; that for A29U G22A, 0.12; that for G30C U37C, 0.04.
The result for G30C U37G reads 0.05.
For the variant G30C U37A, the self-cleavage turned out to be 0.03.
Consider A29U A39G, for which the self-cleavage came out at 0.07.
Consider A29U A39C, for which the self-cleavage was found to be 0.05.
The result for A29U A39U reads 0.07; that for G30C G47C, 0.02; that for G30C G47U, 0.03.
Regarding G30C G47A, the self-cleavage worked out at 0.03.
The figure for G30U U12C is 0.03; for G30U U12G it is 0.03; for G30U U12A it is 0.03.
Turning to A29U A8G, the self-cleavage came out at 0.11.
The result for A29U A8C reads 0.04.
The figure for A29U A8U is 0.05; for A29U G34A it is 0.07.
The figure for A29U G34U is 0.05; for A29U G34C it is 0.05; for G30A G34A it is 0.11.
Turning to G30A G34U, the self-cleavage was determined as 0.04.
The result for G30A G34C reads 0.05; that for A29U G54A, 0.09; that for A29U G54C, 0.06.
The result for A29U G54U reads 0.27; that for G30U G44A, 0.04; that for G30U G44U, 0.05.
In the case of G30U G44C, the self-cleavage was found to be 0.04.
The result for A29U G51C reads 0.05; that for A29U G51U, 0.04.
As to A29U G51A, the self-cleavage turned out to be 0.06.
The figure for A29U C25A is 0.03.
The figure for A29U C25G is 0.05; for A29U C25U it is 0.1; for A29U G19A it is 0.05.
The result for A29U G19U reads 0.05; that for A29U G19C, 0.03; that for G30U U24A, 0.02.
A29U G44C: the self-cleavage was found to be 0.12.
The result for A29U G44U reads 0.07.
The result for A29U G44A reads 0.06; that for A29G G44A, 0.07.
For A29G G44C, the self-cleavage is 0.16.
Regarding A29G G44U, the self-cleavage came out at 0.08.
The figure for G30U is 0.04.
On to G30A, for which the self-cleavage is 0.04.
The figure for G30C is 0.04.
The result for G30A G54A reads 0.05; that for G30A G54C, 0.04; that for G30A G54U, 0.06.
The result for A29U C20G reads 0.03.
On to A29U C20A, for which the self-cleavage worked out at 0.12.
Take A29U C20U: the self-cleavage was 0.21.
The result for A29U A38U reads 0.09; that for A29U A38G, 0.09.
For A29U A38C, the self-cleavage stood at 0.08.
Regarding G30A U37G, the self-cleavage was 0.05.
The result for G30A U37C reads 0.03.
The result for G30A U37A reads 0.03; that for A29U C15A, 0.04.
The result for A29U C15G reads 0.09; that for A29U C15U, 0.07; that for G30U U18A, 0.03.
As for G30U U18G, the self-cleavage came out at 0.04.
The result for G30U U18C reads 0.04; that for A29U A41U, 0.2; that for A29U A41C, 0.13.
The figure for A29U A41G is 0.06.
The result for G30C U18G reads 0.06; that for G30C U18C, 0.05; that for G30C U18A, 0.05.
As to A29G G34C, the self-cleavage turned out to be 0.06.
On to A29G G34U, for which the self-cleavage was 0.05.
On to A29G G34A, for which the self-cleavage was found to be 0.13.
The figure for G30A U43G is 0.04; for G30A U43A it is 0.04; for G30A U43C it is 0.02.
Take G30C G49U: the self-cleavage was 0.02.
G30C G49A: the self-cleavage is 0.02.
As to G30C G49C, the self-cleavage is 0.02.
The figure for G30U G42C is 0.03; for G30U G42U it is 0.02.
The result for G30U G42A reads 0.04; that for G30U G35U, 0.04.
Turning to G30U G35A, the self-cleavage stood at 0.04.
The figure for G30U G35C is 0.03; for G30A U24C it is 0.03.
The figure for G30A U24G is 0.01; for G30A U24A it is 0.03; for G30U G49U it is 0.03.
Turning to G30U G49A, the self-cleavage worked out at 0.02.
The figure for G30U G49C is 0.02; for G30A G42A it is 0.04.
Take G30A G42U: the self-cleavage amounted to 0.02.
The figure for G30A G42C is 0.03.
For the variant A29U C9A, the self-cleavage amounted to 0.03.
For the variant A29U C9U, the self-cleavage is 0.05.
On to A29U C9G, for which the self-cleavage worked out at 0.07.
On to A29U G42C, for which the self-cleavage is 0.04.
The figure for A29U G42U is 0.03; for A29U G42A it is 0.06; for A29U A7U it is 0.05.
For the variant A29U A7G, the self-cleavage was found to be 0.06.
Turning to A29U A7C, the self-cleavage stood at 0.02.
Take G30C U12G: the self-cleavage was determined as 0.1.
The result for G30C U12A reads 0.06; that for G30C U12C, 0.03.
The figure for A29G G45A is 0.05; for A29G G45C it is 0.03; for A29G G45U it is 0.04.
The figure for G30U G45U is 0.02.
For the variant G30U G45A, the self-cleavage came out at 0.03.
The figure for G30U G45C is 0.02; for G30U G47U it is 0.03; for G30U G47A it is 0.03.
The figure for G30U G47C is 0.01.
The figure for A29U is 0.21; for A29U G47C it is 0.03.
Consider A29U G47A, for which the self-cleavage was 0.03.
The result for A29U G47U reads 0.03.
